In ChEMBL document CHEMBL3853298, “Total synthesis and in vitro bioevaluation of clavaminols A, C, H & deacetyl clavaminol H as potential chemotherapeutic and antibiofilm agents” (Eur J Med Chem, 2016):

Experiments:
[1] = test system: Bacillus subtilis; experiment: Antibacterial activity against Bacillus subtilis MTCC 121 after 24 hrs by well diffusion method; assay type: functional; conditions: MTCC 121, 24 h
Procedure, shortened: (§1)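 Bacteria spread (0.1 mL suspension) on Mueller-Hinton agar; 6.0 mm wells loaded with compound over a 250 to 0.48 per-well dose range, methanol as negative control. Incubated 24 h at 37 °C. MIC taken as the lowest concentration still giving an inhibition zone. Duplicates, mean reported.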

[2] = test system: Pseudomonas aeruginosa; experiment: Antibacterial activity against Pseudomonas aeruginosa MTCC 2453 after 24 hrs by well diffusion method; assay type: functional; conditions: MTCC 2453, 24 h; procedure, shortened: as §1
[3] = Cytotoxicity against human DU145 cells assessed as cell growth inhibition by MTT assay; assay type: functional, cell-based; conditions: DU-145
[4] = Antifungal activity against Candida glabrata MTCC 3019 after 24 hrs by well diffusion method; assay type: functional; conditions: Nakaseomyces glabratus
Procedure, shortened: (§2)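 Candida/Issatchenkia lawns (0.1 mL suspension) on Mueller-Hinton agar; 6.0 mm bored wells receive compound across a 250 to 0.48 per-well dose range, methanol as negative control. Plates kept 24 h at 30 °C. MIC is the lowest concentration producing a visible inhibition zone. Duplicate runs, mean values.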

[5] = test system: Pseudomonas aeruginosa; experiment: Bactericidal activity against Pseudomonas aeruginosa MTCC 2453 after 24 hrs; assay type: functional; conditions: MTCC 2453, 24 h
Procedure, shortened: (§3)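 Broth macrodilution in Mueller Hinton broth, compound serially diluted from 150 down to 0. Overnight bacterial culture added to a final 1.5 × 10^8 CFU/mL (0.5 McFarland), 24 h at 37 °C. Suspension then subcultured onto Mueller Hinton agar for 24 h at 37 °C. MBC is the lowest concentration killing the strain. Duplicates.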

[6] = test system: Staphylococcus aureus; experiment: Antibacterial activity against Staphylococcus aureus MLS16 MTCC 2940 after 24 hrs by well diffusion method; assay type: functional; conditions: MLS16 MTCC 2940, 24 h; procedure, shortened: as §1
[7] = test system: Candida albicans; experiment: Fungicidal activity against Candida albicans MTCC 3958 after 24 hrs; assay type: functional; conditions: MTCC 3958, 24 h
Procedure, shortened: (§4)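 Candida grown overnight in Mueller Hinton broth. Compound serially diluted in the same broth from 150 to 0 and inoculated to a final 1.5 × 10^8 CFU/mL (0.5 McFarland), then 24 h at 37 °C. Tube contents plated onto Mueller Hinton agar for 24 h at 37 °C. MFC is the lowest concentration killing the yeast. Duplicates.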

[8] = test system: Candida albicans; experiment: Fungicidal activity against Candida albicans MTCC 1637 after 24 hrs; assay type: functional; conditions: MTCC 1637, 24 h; procedure, shortened: as §4
[9] = test system: Raoultella planticola; experiment: Antibacterial activity against Klebsiella planticola MTCC 530 after 24 hrs by well diffusion method; assay type: functional; conditions: MTCC 530, 24 h; procedure, shortened: as §1
[10] = test system: Staphylococcus aureus; experiment: Antibiofilm activity against Staphylococcus aureus MTCC 96 incubated for 24 hrs under static condition by crystal violet staining-based assay; assay type: functional
Procedure, shortened: (§5)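 Strains grown overnight in tryptone soy broth with 0.5% glucose. Compound (250 to 0) mixed with inoculum at 5 × 10^5 CFU/mL in polystyrene microtiter plates. Non-adherent cells washed off with PBS; wells stained with 0.1% crystal violet, dye solubilised in 95% ethanol, absorbance read at 540 nm. IC50 for 50% biofilm inhibition taken from dose-response curves. Triplicates, mean ± S.D.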

[11] = test system: Pseudomonas aeruginosa; experiment: Antibiofilm activity against Pseudomonas aeruginosa MTCC 2453 incubated for 24 hrs under static condition by crystal violet staining-based assay; assay type: functional; procedure, shortened: as §5
[12] = test system: Candida albicans; experiment: Antifungal activity against Candida albicans MTCC 7315 after 24 hrs by well diffusion method; assay type: functional; conditions: MTCC 7315, 24 h; procedure, shortened: as §2
[13] = test system: Staphylococcus aureus; experiment: Bactericidal activity against Staphylococcus aureus MTCC 96 after 24 hrs; assay type: functional; conditions: MTCC 96, 24 h; procedure, shortened: as §3
[14] = test system: Escherichia coli; experiment: Bactericidal activity against Escherichia coli MTCC 739 after 24 hrs; assay type: functional; conditions: MTCC 739, 24 h; procedure, shortened: as §3
[15] = test system: Candida albicans; experiment: Antifungal activity against Candida albicans MTCC 227 after 24 hrs by well diffusion method; assay type: functional; conditions: MTCC 227, 24 h; procedure, shortened: as §2
[16] = test system: Candida albicans; experiment: Antifungal activity against Candida albicans MTCC 1637 after 24 hrs by well diffusion method; assay type: functional; conditions: MTCC 1637, 24 h; procedure, shortened: as §2
[17] = test system: Raoultella planticola; experiment: Antibiofilm activity against Klebsiella planticola MTCC 530 incubated for 24 hrs under static condition by crystal violet staining-based assay; assay type: functional; procedure, shortened: as §5
[18] = Antifungal activity against Candida parapsilosis MTCC 1744 after 24 hrs by well diffusion method; assay type: functional; procedure, shortened: as §2
[19] = test system: Candida albicans; experiment: Fungicidal activity against Candida albicans MTCC 3017 after 24 hrs; assay type: functional; conditions: MTCC 3017, 24 h; procedure, shortened: as §4
[20] = test system: Candida albicans; experiment: Antifungal activity against Candida albicans MTCC 183 after 24 hrs by well diffusion method; assay type: functional; conditions: MTCC 183, 24 h; procedure, shortened: as §2
[21] = test system: Staphylococcus aureus; experiment: Bactericidal activity against Staphylococcus aureus MLS16 MTCC 2940 after 24 hrs; assay type: functional; conditions: MLS16 MTCC 2940, 24 h; procedure, shortened: as §3
[22] = test system: Candida albicans; experiment: Fungicidal activity against Candida albicans MTCC 183 after 24 hrs; assay type: functional; conditions: MTCC 183, 24 h; procedure, shortened: as §4
[23] = test system: Escherichia coli; experiment: Antibacterial activity against Escherichia coli MTCC 739 after 24 hrs by well diffusion method; assay type: functional; conditions: MTCC 739, 24 h; procedure, shortened: as §1
[24] = test system: Candida albicans; experiment: Fungicidal activity against Candida albicans MTCC 227 after 24 hrs; assay type: functional; conditions: MTCC 227, 24 h; procedure, shortened: as §4
[25] = test system: Candida albicans; experiment: Fungicidal activity against Candida albicans MTCC 4748 after 24 hrs; assay type: functional; conditions: MTCC 4748, 24 h; procedure, shortened: as §4
[26] = test system: Candida albicans; experiment: Antifungal activity against Candida albicans MTCC 3958 after 24 hrs by well diffusion method; assay type: functional; conditions: MTCC 3958, 24 h; procedure, shortened: as §2

CCCCCCCCC[C@H](O)[C@H](N)CO
31.2 µg/mL: MIC [12] | MIC [18] | MFC [19] | MFC [24] | MFC [25]
3.9 µg/mL: MIC [1] | MIC [6] | INH [11]
7.8 µg/mL: MIC [2] | MBC [13] | MIC [16] | MBC [21] | MIC [23] | MIC [26]
4.5 µg/mL: IC50 [10]
15.6 µg/mL: MIC [4] | MBC [5] | MFC [7] | MFC [8] | MIC [9] | MBC [14] | MIC [15] | MIC [20] | MFC [22]
9.2 µg/mL: IC50 [17]
34.1 µM: IC50 [3]
